Results: the EternaBench riboswitch data

Test system: MS2 coat protein
Assay: apparent Kd, MS2 coat protein; higher = weaker binding; RNA-MaP array; FMN 200 µM where present
Procedure, shortened: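 Designs were transcribed by stalled E. coli RNA polymerase on Illumina sequencing-chip clusters. They were titrated with SNAP-549-labelled MS2 coat protein from 0.7 or 1.5 nM, doubling to 3 µM, without and then with constant ligand. Buffer: 100 mM Tris-HCl pH 7.5, 80 mM KCl, 4 mM MgCl2, BSA, DTT, yeast tRNA, Tween-20. Green signal was normalised to red-channel RNA signal and control-cluster median Fmax. Apparent Kd is the median of filtered per-cluster binding-curve fits.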

[1] = designed as: ON switch for flavin mononucleotide, no ligand
[2] = ligand present: flavin mononucleotide, designed as: ON switch for flavin mononucleotide
[3] = designed as: OFF switch for flavin mononucleotide, no ligand
[4] = ligand present: flavin mononucleotide, designed as: OFF switch for flavin mononucleotide

Row | Sequence | apparent Kd [1] | apparent Kd [2] | apparent Kd [3] | apparent Kd [4]
1 | AGUGUCAUCGAGAAGGCCUCAACAUGAGGAUCACCCAUGUUGUAAUAUGGGAGGAUAUCGAUGAUACAGCUACGUUUCGUAGCG | 19.9 nM | 5.82 nM | – | –
2 | GUCGUGUCAGGAUAUACGUUUGUUUCUUUUUUUGUUGUUUAGUAGAAGGGACAUGAGGAUCACCCAUGUUUGUU | – | – | 29.4 nM | 47.4 nM
3 | AAUUAAUUAAUUAAUUCCUGCAUACAUGAGGAUCACCCAUGUAAGGAUAUCGUCAGGAAUACUGACGAGAAGGUACAUAGCAGG | – | – | 15.7 nM | 21.6 nM
4 | AGAAACUACGAGAAGGACAUGAGAACCUUCAUUUACAUGAGGAUCACCCAUGUAGGAUAUCGUAGUUUCAGGAUCGUGAGAUCA | – | – | 45.6 nM | 232 nM
5 | CUUGAAUAAGUGAGGAUAUACUGUUAGUAAUGAUUGUAGAAGGUACAUGAGGAUCACCCAUGUUUAUUCUUUAU | – | – | 15.7 nM | 16 nM
6 | UGGAAACAUGAGGAUCACCCAUGUAAAAGGUGGUUAGGAUAUGCAAAACGGAAAACGAAAGCAGAAGGGACAAAAA | 412 nM | 302 nM | – | –
7 | ACUGGUCGAGGAUAUACAUUCGUGCUUCGGCACGUAAGAUCACAUGAGGAUCACCCAUGUAGAAGGCGACCAGU | – | – | 104 nM | 732 nM
8 | AAUUAUAUGUAGAAGGUACUAACAUAAGUGUUGUAAGGAUAUACCAAUUUAUUAGUUUUAAAGUUACAUGAGGAUCACCCAUGU | 12.4 nM | 7.98 nM | – | –
9 | AGUGACUACGUAGGAUAUUAAUUCAUGGACUACAUGAGGAUCACCCAUGUUUAUUUAACAUCAGCUAAGAAGGACGUGGUCACA | 16.6 nM | 8.5 nM | – | –
10 | GAAUUAUUACAGAAGGUGUUUUACAUGAGGAUCACCCAUGUUUUAUUGUUUAAAUUUGUUAUUUACAAGGAUAUGUUCUAUUCU | 27 nM | 21.9 nM | – | –
11 | AGGUUUGGAGAGAAGGGCUAAUGGGUUUCGUUUGAGGUAUUCGCAACAUGAGGAUCACCCAUGUAGCAGGAUAUCUCAAAACUA | – | – | 4.88 nM | 7.95 nM
12 | AAUUUACAGCUAGGAUAUACAUGAGGAUCACCCAUGUGACGAUCGGAUCUUAUGAUCGUGUCCGUGUAGAAGGAGCAAAUAAGA | – | – | 8.15 nM | 10 nM
13 | GUGGCCCAGGCACAGGAUAUGUUUCUCGUAACAUGAGGAUCACCCAUGUGCCUAUGAGAUUUAAUGCAGAAGGGUGCACGCCACG | 135 nM | 18.4 nM | – | –
14 | UUGGACGUCGUAGGAUAUGUAGGAUAAUCCUACAUGAGGAUCACCCAUGUUGACAUGGAAGAAGGACAGAAGGACGAUGUCCAU | 1120 nM | 87.5 nM | – | –
15 | CGAGAUACGCUCGACCGAAAGGUACAUGAGGAUCACCCAUGUAGAAGGCGAUCCGCAACUCGGAUUGAGGAUAUAUACUACACA | – | – | 31.8 nM | 24.4 nM
16 | UGUCGGAGCAGAGGAUAUUACAUGAGGAUCACCCAUGUAUGAACUAAUAGCUGGAAACAGCAAUGUAAGAAGGCUGCUCCGACA | – | – | 6.27 nM | 17.9 nM
17 | UGAACUAUGUAGAAGGCCCACAUUUAUAUGUAGGGAGGAUAUACAUGAGGAUCACCCAUGUAAAGAGCAAGAGGAUUUGACAGA | – | – | 10.7 nM | 19.6 nM
18 | AAUUAUUGAUGAGGAUAUUGUGGUGAAACACGACAAGAAGGCAUUAUACACAUGAGGAUCACCCAUGUGAGCCUGAUGCAUAUA | – | – | 16.6 nM | 22.2 nM
19 | CCUCAGUCAGGAUAUAUCGCACCCAUGAAGUACAUAGGUUCAUAGAAGGGACAUGAGGAUCACCCAUGUCUAGA | – | – | 22 nM | 57 nM
20 | GGCCUGUGAGGAUAUUAGUAGUAGUCAGAAUAGACUAUUACUGAGAAGGUACAUGAGGAUCACCCAUGUUGGCC | – | – | 19.4 nM | 15.9 nM
21 | UAUUUAAUCAUAGGAUAUAGUGUGAAAUUUGGACUAGAAGGAUGUAACAUGAGGAUCACCCAUGUGGUAAGUGGGACACAGUGA | 106 nM | 177 nM | – | –
22 | GUCACGUCAGGAUAUCUGAUGUCUAACUUCGGUUAGACAUCAGAGAAGGGACAUGAGGAUCACCCAUGUGACAG | – | – | 140 nM | 275 nM
23 | UUGGACGUCGUAGGAUAUGUAGGAUAUUCCUACAUGAGGAUCACCCAUGUGGACAUGGAAGAAGGACAGAAGGACGAUGUCCAU | 63.7 nM | 4.7 nM | – | –
24 | UGUUUGCGGCAGGAUAUCCAUCCGCGGUGUGGUGGAGAAGGGCUGACAUGAGGAUCACCCAUGUGCGUCCUGUA | – | – | 19.4 nM | 27.5 nM

Row | Sequence | apparent Kd [1] | apparent Kd [2] | apparent Kd [3] | apparent Kd [4]
25 | AUGUUGAGCAGUGUAUUAAGAUCACAUGAGGAUCACCCAUGUAGAAGGUAUGAGCUGAUCGCUCAUAAGGAUAUACAUCACUGC | – | – | 69.9 nM | 119 nM
26 | CGUUGAUGAUUUCUUCACAUGAGGAUCACCCAUGUCGCUCGACAGGAUAUAUUUGAGUUGUUUAAGUAGAAGGGUCGCAGAUGC | 112 nM | 183 nM | – | –
27 | AUUUAAUUUAAUAAGAUCACAUGAGGAUCACCCAUGUAUAUAUAGGAUAUCAGCUCGAUUAGAGCUGAGAAGGAUAUAUACUAU | – | – | 383 nM | 322 nM
28 | AAAAGGCUAGGAUAUACAUGAGGAUCACCCAUGUGUACUGGACAUGCGGUAUGCGUAUGUAGAAGGAGUAUAAA | – | – | 14.4 nM | 21.6 nM
29 | GAUUGACAUGAGGAUCACCCAUGUGAGGAUAUCGGCUGGACCGUGUUGGCUUGCCUUUCGAGAAGGCGCAUAGG | – | – | 37.7 nM | 42 nM
30 | GCGUAAGAACAGAAGGGUAGACAUGAGGAUCACCCAUGUAAACAUGGAUGCAGGAUAUGUUAUAAUUGAGAUUCAUAAAUUCGC | 130 nM | 106 nM | – | –
31 | AUACAUGAGGAUCACCCAUGUUACAUGGCCUUGAUAGAUUGUAGAAGGAUGUUAUUAUUAAUUUCAUAGGAUAUACUAUUUAGU | – | – | 106 nM | 83.9 nM
32 | UUUGGUUGUGUAGGAUAUGUGUGGCGGGCUGGCACAGAAGGACAUGAGGAUCACCCAUGUGGUUUGGGUUGGGUGGUUGGCCCG | – | – | 943 nM | 771 nM
33 | ACAUGAGGAUCACCCAUGUAGAAUGAAGAAGGUAGAUACUUGAGACUCACCCAUGUACAUAGGACUAAGGAUAUUCUAAUAAUU | 14.1 nM | 10.7 nM | – | –
34 | ACAGGUUAAGGAUAUACAUGAGGAUCACCCAUGUCGAGUAUCUUGUCAUGCCGCCCAUGUAGAAGGUAACAUGG | – | – | 13.5 nM | 17 nM
35 | GCUUGUGAAGGAUAUACUGGAGGCGUGCGAUAGAAGCACGCACAUGAGGAUCACCCAUGUAGAAGGUCAGGCGU | – | – | 36.9 nM | 44.5 nM
36 | GUGGCUGUUAGGCUUGCGCCGGCGACAGAAGGCCAACAUGAGGAUCACCCAUGUACAAAGACCAUGGAGGAUAUGUUGCCAGUG | 41.8 nM | 8.95 nM | – | –
37 | CGCAAGUCAGGAUAUUCGACUGGUAAAUCUGUGGAUCAGUAGGAGAAGGGACAUGAGGAUCACCCAUGUUUGUA | – | – | 29.5 nM | 35.9 nM
38 | GGAUCGAGUGUGAGGAUAUGCUGGUCCUUGGAUCAGCAGAAGGCACAUGAGGAUCACCCAUGUGUUCCCGAUCC | – | – | 43.6 nM | 626 nM
39 | CCGAAUGUCACAGGAUAUGGUCCGGGCUCGCGACCAGAAGGGUGAUCUCACAUGAGGAUCACCCAUGUGUAGGCGUUAGGCUAC | 36.3 nM | 260 nM | – | –
40 | CUCGUGUCAGGAUAUCGAUGGCACCUCCGGGCGCCCGAACGCGAGAAGGGACAUGAGGAUCACCCAUGUAAAAC | – | – | 66.8 nM | 113 nM
41 | GUAGCUAUCGCAGGAUAUUCAUACCGGAAACGGACAUGAGGAUCACCCAUGUGGCGAAAGCCUUGGGAGAAGGCCGAUAGCUAC | 1160 nM | 789 nM | – | –
42 | GUGGUCAGACAUGAGGAUCACCCAUGUGGAAUAAAUAAGGAGAAGGAUAUGAAAUAUAGGAUAUAUCAGAAGGUCUGGUUGGUG | 72.2 nM | 77.1 nM | – | –
43 | GCGUUCUUGUAGAAGGUACAUGAAUUCUAUUUUUAACACAUGAAACAUGAGGAUCACCCAUGUUGUAAGGAUAUACAUGAACGC | 6.98 nM | 5.83 nM | – | –
44 | AGCGAACAGGCUAACAUGAGGAUCACCCAUGUGGACUCAUGGUAGGAUAUCGGGAAGGAGGAAACCGAGAAGGGCCGGUGAGCC | 440 nM | 229 nM | – | –
45 | GGGUUGUGAGGAUAUUAGUUGUACGUCAAUAGACGUAUAGGUGAGAAGGCACAUGAGGAUCACCCAUGUUCCUG | – | – | 23.8 nM | 56.9 nM
46 | AUAUAUAUCCAGAAGGUGCCAGCGAGAGCUGCACAUGAGGAUCACCCAUGUUGUCGGUGACGACGCAAGGAUAUGGAUAUAUAU | 28.2 nM | 7.43 nM | – | –
47 | AUUUAUGGCCAGAAGGACAUGAGGAUCACCCAUGUAGGAUAUGGACGAUUUUGCUCGACGGUUUGUUAAGGAAGCACCGGUGGU | 12.4 nM | 6.52 nM | – | –
48 | GGAUGACAAAGUCAUCCAAUACGAACAUGAGGAUCACCCAUGUAGGAUAUGCUAGUCAAAGACUAGCAGAAGGACAUGUGCCUU | – | – | 39.2 nM | 238 nM
